From ChEMBL document CHEMBL2169869, “Assay and inhibition of diacylglycerol lipase activity” (Bioorg Med Chem Lett, 2012) come the findings set out here.

In assay [1] the target is T1, Fatty-acid amide hydrolase 1 (Rattus norvegicus) (UniProt P97612).
T1 sequence (whole entry): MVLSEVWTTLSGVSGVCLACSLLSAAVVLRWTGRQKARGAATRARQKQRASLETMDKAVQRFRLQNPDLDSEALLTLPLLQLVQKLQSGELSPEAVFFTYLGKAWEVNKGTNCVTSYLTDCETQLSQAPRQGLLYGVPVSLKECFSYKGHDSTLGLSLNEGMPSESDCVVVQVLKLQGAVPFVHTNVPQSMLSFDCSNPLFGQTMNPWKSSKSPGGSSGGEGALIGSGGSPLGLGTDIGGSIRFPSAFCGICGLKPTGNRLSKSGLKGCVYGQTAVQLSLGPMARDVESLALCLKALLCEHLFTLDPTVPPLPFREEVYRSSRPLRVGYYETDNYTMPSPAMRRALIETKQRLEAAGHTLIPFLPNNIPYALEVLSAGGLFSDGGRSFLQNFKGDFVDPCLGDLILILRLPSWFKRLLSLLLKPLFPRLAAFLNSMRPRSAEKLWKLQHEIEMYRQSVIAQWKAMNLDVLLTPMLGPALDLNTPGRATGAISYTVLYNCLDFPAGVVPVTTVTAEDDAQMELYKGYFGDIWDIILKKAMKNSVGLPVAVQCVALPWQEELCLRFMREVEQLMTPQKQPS
In words: Inhibition of rat histidine tagged FAAH expressed in Escherichia coli at 10 uM by coumarin ester substrate fluorescence assay.

Assay [2] addresses T2, Diacylglycerol lipase-alpha (Homo sapiens) (UniProt Q9Y4D2).
T2 sequence (whole entry): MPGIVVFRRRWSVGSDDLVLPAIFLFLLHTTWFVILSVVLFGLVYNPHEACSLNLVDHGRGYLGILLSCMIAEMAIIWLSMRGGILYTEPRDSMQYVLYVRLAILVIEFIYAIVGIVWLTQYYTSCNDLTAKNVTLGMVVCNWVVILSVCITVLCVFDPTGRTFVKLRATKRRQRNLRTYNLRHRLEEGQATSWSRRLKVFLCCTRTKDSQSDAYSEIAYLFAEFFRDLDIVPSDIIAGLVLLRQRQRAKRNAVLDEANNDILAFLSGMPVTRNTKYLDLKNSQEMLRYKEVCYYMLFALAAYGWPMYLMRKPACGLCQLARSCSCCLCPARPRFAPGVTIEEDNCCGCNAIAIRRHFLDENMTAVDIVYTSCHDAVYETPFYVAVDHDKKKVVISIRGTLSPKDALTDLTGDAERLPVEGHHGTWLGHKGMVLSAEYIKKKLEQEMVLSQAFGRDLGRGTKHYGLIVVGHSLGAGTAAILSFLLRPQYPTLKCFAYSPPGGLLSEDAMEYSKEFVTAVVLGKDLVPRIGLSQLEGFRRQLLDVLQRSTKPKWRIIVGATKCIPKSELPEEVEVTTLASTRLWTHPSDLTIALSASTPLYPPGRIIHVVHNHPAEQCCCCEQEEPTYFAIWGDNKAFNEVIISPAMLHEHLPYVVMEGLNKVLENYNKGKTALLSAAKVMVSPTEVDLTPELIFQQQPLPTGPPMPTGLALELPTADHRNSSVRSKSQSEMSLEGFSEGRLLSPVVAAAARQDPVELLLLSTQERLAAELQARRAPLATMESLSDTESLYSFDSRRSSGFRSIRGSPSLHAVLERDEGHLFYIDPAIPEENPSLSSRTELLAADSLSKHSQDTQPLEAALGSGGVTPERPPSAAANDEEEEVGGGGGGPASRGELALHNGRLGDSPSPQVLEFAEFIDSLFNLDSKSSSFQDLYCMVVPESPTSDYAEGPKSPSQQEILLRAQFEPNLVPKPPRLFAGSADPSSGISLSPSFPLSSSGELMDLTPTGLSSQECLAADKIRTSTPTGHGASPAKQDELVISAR
As to the kind of experiment: Inhibition of human DAGLalpha expressed in HEK293T cell membrane using [14C]SAG substrate at 10 uM in presence of 0.05% Triton X-100 by scintillation counting based radio-TLC assay. As to conditions: HEK-293T. In kind it is cell membranes. An outline of the steps: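 Sonicated HEK293T protein (100 μg) in 50 mM Tris pH 7.4 with 10 mM CaCl2. Inhibitor in DMSO (10% DMSO standard) preincubated 15 min at 37 °C. [14C]SAG was added to 20 μM final for 20 min at 37 °C, with Triton X-100 where the line states it. Quenched with 2:1 CHCl3/MeOH. Silica TLC in CHCl3/MeOH/NH4OH 86:14:0.75, then 12 h phosphorimaging. Activity = (2-AG+AA)/(2-AG+AA+SAG). Background-subtracted; n=1–2.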

By inhibition is commonly meant the drop in the measured response relative to a control, in per cent. In the case of `CCCCCCCCCCC[C@@H](C[C@@H]1OC(=O)[C@H]1CCCCCC)OC(=O)[C@H](CC(C)C)NC=O` [ORLISTAT], the inhibition in assay [1] was 6%; in assay [2] it was 100%.

For `CCCCCCCCCCC[C@@H](C[C@@H]1OC(=O)[C@H]1CCCCCC)OC(=O)[C@@H](NC=O)[C@H](C)CC`, the inhibition was found to be 3% in assay [1] and 95% in assay [2].

Regarding `CCCCCCCCCCC[C@@H](C[C@@H]1OC(=O)[C@H]1CCCCCC)OC(=O)[C@H](CC)NC=O`, the inhibition was found to be 12% in assay [1] and 99% in assay [2].

`CCCCCCCCCCC[C@@H](C[C@@H]1OC(=O)[C@H]1CCCCCC)OC(=O)[C@@H](NC=O)[C@@H](C)CC`: the inhibition in assay [1] came out at 7%; in assay [2] it was 98%.

Take `CCCCCCCCCCC[C@@H](C[C@@H]1OC(=O)[C@H]1CCCCCC)OC(=O)[C@H](NC=O)[C@H](C)CC`: the inhibition amounted to 28% in assay [1] and 78% in assay [2].

`CCCCCCCCCCC[C@@H](C[C@@H]1OC(=O)[C@H]1CCCCCC)OC(=O)[C@H](NC=O)[C@@H](C)CC`: the inhibition in assay [1] came out at 0%; in assay [2], 86%.

Regarding `O=C(Oc1ccc([N+](=O)[O-])cc1)N1CCC(C(O)(c2ccc3c(c2)OCO3)c2ccc3c(c2)OCO3)CC1`, the inhibition in assay [1] was found to be 97%.
